# Only some compounds are listed: those with a hit (about 5.1% of all), similar ones and a draw of the others.
# APP 5'UTR act = activates APP 5'UTR luciferase reporter; AID 1276; 190,000 compounds, 1% hits; SH-SY5Y APP 5'UTR luciferase reporter, luminescence; zero percent = DMSO vehicle wells; activation, % at 2 µM;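 active = activation above a set limit, based on mean plus 3 SD of controls, cut at about 140% in these data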
# STAT1 inh = inhibitors of IFN-gamma induced STAT1 signaling. NIH 3T3 STAT1-luciferase reporter, luminescence. 200,000 compounds, 0.35% hits. inhibition, % at 5.5 µM. AID 920;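 active = inhibition above a set limit, the mean inhibition across all tested compounds plus 3 SD, cut at about 34% in these data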;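 also: 0% = IFN-gamma with DMSO and 100% = IFN-gamma with 300 µM nifuroxazide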
# STAT3 act = activators of IL-6 induced STAT3 signaling | AID 871 | activation (% of control), % at 5.6 µM | U3A cells, IL-6 STAT3-luciferase reporter, luminescence; 100% = signal with IL-6 EC80 alone | 190,000 compounds, 0.91% hits;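 active = activation above the screen-wide mean of compound activation plus 3 SD, cut at about 130% in these data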;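 also: 0% = background luminescence of wells with medium and substrate only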
#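 Test system: Human STAT1-deficient U3A cells with stable STAT3-luciferase reporter | Also added: Interleukin-6, 33 ng/mL | Timing: Compound pre-incubation 1 h before IL-6, then 6 h stimulation at 37 °C | Technique: Luciferase reporter luminescence | Read-out: Percent of IL-6-only median luminescence | Benchmarks: IL-6-only wells as 100% reference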
# STAT3 inh = reduces IL-6 driven STAT3 reporter signal. 190,000 compounds, 0.89% hits. U3A cells, IL-6 STAT3-luciferase reporter, luminescence; host cell line lacks STAT1. inhibition, % at 5.5 µM;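 active = inhibition above the mean inhibition across all screened compounds plus 3 SD, cut at about 44% in these data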;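 also: 0% = DMSO only wells and 100% = 100 µM nifuroxazide control wells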
# NF-kB neuron act = compounds increasing NF-kB expression in human neuronal cells; 190,000 compounds, 1.6% hits; NF-kB reporter expression; hits give high values; AID 1239; fold change at 12.5 µM; in the data active = fold change above about 3.3
# STAT1 activator = increases IFN-gamma driven STAT1 reporter signal; NIH 3T3 STAT1-luciferase reporter, luminescence; 100% = IFN-gamma alone, no compound; activation (% of control), % at 5.5 µM; 200,000 compounds, 2.6% hits; AID 932;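 active = activation above the screen-wide mean activation plus 3 SD, cut at about 130% in these data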;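 also: raw ratio to IFN-gamma control signal so 100% means no change and 0% no light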
# Active calls of the source: *; nt = no result shown.
SMILES,APP 5'UTR act,STAT1 inh,STAT3 act,STAT3 inh,NF-kB neuron act,STAT1 activator
COCCSc1ccccc1C(=O)N1CCN(Cc2ccccc2)CC1,-14,-3,102,4,1.1,100
Nc1nc(Nc2ccc(Cl)cc2Cl)nc(C(F)(F)F)n1,0,-44,109,-8,1.9,140*
Clc1ccc(C2=NNC(=NCC3CCCO3)SC2)cc1 (configuration not stated),24,-28,109,-16,1.9,126
O=C(Nc1nc2ccccc2[nH]1)c1ccccc1,214*,6,70,40,3.2,95
Cc1c(C#N)c(NC(=O)CCl)n(Cc2ccc(F)cc2)c1C,12,34*,76,32,0.22,68
Cc1ccc(/C=C2\CCC(C3CCCC3)C2=O)cc1 (configuration not stated),157*,-2,107,-3,1.6,102
O=C(CCc1nnc(CCCCc2ccccc2)o1)N(CCO)Cc1ccccc1,-4,-3,110,2,1.1,102
Cc1ccc(NC(=O)c2cc(-c3cccs3)on2)cc1,13,-33,90,18,2.4,130*
O=C(O)c1cc(N/N=C/c2ccc3c(c2)OCO3)ccc1Cl,121,19,122,-16,1.1,82
Cc1ccc(-c2nnc(N)s2)cc1,5,-16,99,5,1.3,115
CCCOc1ccc(CN(CCO)CCO)cc1[N+](=O)[O-],-19,-13,133*,-38,0.95,112
COC(c1ccccc1)c1nnc(CCC(=O)N(C)CCOc2ccccc2)o1 (configuration not stated),34,-37,103,3,2.2,135*
COc1ccc2nc(NC(=S)NC(=O)c3ccco3)sc2c1,161*,-53,97,10,2.2,146*
Cc1nc(COC(=O)c2ccc(CO)cc2)cs1,8,-8,104,-2,1.1,107
CN(C)c1ccc(-c2nc3ccccn3c2/N=C/c2ccc(Br)cc2)cc1,158*,-38,90,14,1.8,134*
O=C(CCC(=O)c1cccs1)c1cccs1,131,-33,88,18,5.2*,130*
CSc1nc(-c2ccccc2)[nH]c(=S)c1C(C)=O,-4,5,133*,-32,1.2,95
COc1ccc(NC(=O)CC2C(=O)N(c3cccc(C)c3)C(=O)N2C2CCCCC2)cc1 (configuration not stated),9,-1,98,4,0.42,101
COc1cc(C(=O)NCCOc2cc(C)cc(C)c2)c(Br)c(OC)c1OC,-16,2,105,-1,2.8,98
O=C1CCN(C(=O)/C=C/c2ccccc2)c2ccccc21,15,-31,91,12,1.9,129*
CCOC(=O)NC(=O)C(/C=N/c1sccc1C(=O)OC)=C(\C)O,-12,-10,105,1,1.3,107
Cc1ccc(Oc2c(C=O)c3ccccc3n2C)cc1,5,4,145*,-56,1.3,96
COc1ccc(/C=N/NC(=O)c2[nH]c3ccc(Br)cc3c2-c2ccccc2)cc1,-97,-30,152*,-59,3.3,127
CCOc1ccccc1C(=O)N1CCN(c2cccc(Cl)c2)CC1,-94,-5,122,-25,4*,105
Cc1cc(-c2nc3cccnc3s2)ccc1NS(=O)(=O)c1cccs1,75,-52,nt,nt,2.5,146*
SMILES,APP 5'UTR act,STAT1 inh,STAT3 act,STAT3 inh,NF-kB neuron act,STAT1 activator
CCOC(=O)C1CCN(c2ncnc3c2cnn3-c2ccc(OC)cc2)CC1,19,-13,93,15,1.1,112
Fc1ccc(-c2nc3c(-c4ccccc4)cnn3cc2CCN2CCOCC2)cc1,43,-1,114,-10,0.79,99
COc1ccc(-c2csc(N3N=C(C)C(C)C3=O)n2)cc1 (configuration not stated),41,-34,101,7,2.2,132*
CCn1c(Cc2ccccc2)nnc1SCC(=O)Nc1ccc(S(N)(=O)=O)cc1,10,6,98,4,1.4,96
O=C(CCSc1ccccc1)N1CCN(c2ccccc2)CC1,58,-33,111,-10,2.5,131*
O=C(NC(=S)Nc1nc2ccccc2s1)c1cccs1,145*,-37,151*,-66,2.5,133*
O=C(Nc1ccccc1)C1Cc2ccccc2CN1C(=O)c1ccco1 (configuration not stated),117,-33,141*,-49,0.97,130*
CC1(C)CC2(CC(c3ccccc3)c3ccc(O)cc3O2)NC(=S)N1 (configuration not stated),17,-9,98,5,0.99,106
CCOC(=O)c1c(C)nc2c(C)cccn12,-10,-3,90,12,1.1,98
O=[N+]([O-])c1ccc(Sc2nnnn2-c2ccccc2)nc1,-94,11,95,12,1.5,88
CCN1CCc2nc(NC(=O)c3ccccc3)sc2C1,116,-51,101,5,0.4,147*
CCOC(=O)c1sc(NC(=O)CSc2ccccn2)c(C#N)c1C,2,-3,96,6,3.8*,104
CCN(CC)CCNC(=S)N1CCn2c(nc3ccccc32)C1,-1,-1,106,2,1.5,101
Cc1ccc(NC(=O)c2ccc(CSc3nnc(C)s3)cc2)cc1,70,-26,93,10,3.9*,123
CCCOC(=O)c1ccc(NC(=O)COC)cc1,3,-10,103,-2,1.3,112
O=C(NCCc1nnc2ccc(NCC3CCCO3)nn12)c1ccccc1 (configuration not stated),6,-4,99,10,1.1,104
Cc1nn(-c2ccc3ccccc3c2)c(=O)c2ccccc12,142*,-55,124,-23,3.2,149*
Cn1cnnc1SCc1ccc(C(=O)N/N=C/c2cccs2)cc1,-23,3,100,4,1.1,97
CCCCCn1cnc2sc(-c3ccccc3)cc2c1=O,4,-54,97,14,4.8*,149*
CCOC(=O)c1sc(Nc2nc3c(OC)cccc3s2)nc1C,32,-9,136*,-35,0.97,107
O=[N+]([O-])c1ccc2nc(-c3ccccc3[N+](=O)[O-])[nH]c2c1,1,-29,97,6,2.4,126
O=C(Nc1nccs1)c1ccc2c(=O)n3c(nc2c1)CCCCC3,66,-35,107,-8,1.2,132*
Cc1[nH]c2ccccc2c1/C=N/NC(=O)CCC(=O)Nc1ccccc1,16,-3,115,-14,0.92,100
CCC(N)C12CC3CC(CC(O)(C3)C1)C2 (configuration not stated),14,-1,93,12,1.1,96
Cc1ccc(NP(=O)(c2ccc(N(C)C)cc2NC(=O)c2cccs2)N2CCOCC2)cc1Cl (configuration not stated),16,4,127,-39,0.69,97
O=C(OCC1CC(c2ccccc2)=NO1)c1ccc(Cl)cc1 (configuration not stated),9,1,103,1,1.1,99
N#Cc1cnc2sc3ccccc3n2c1=N,-7,-33,104,4,3.2,130*

# Source: PubChem BioAssay (several laboratories)
